Results: ChEMBL document CHEMBL4052710 (Bioorg Med Chem Lett, 2017)
Active and inactive are the calls of the source. The rule behind the calls is not given here.

Experiments:
[1] = test system: HeLa; assay: Growth inhibition of human HeLa cells incubated for 72 hrs at 1 uM by CCK8 assay; type: functional; details: read-out: GI
Outline: (§1)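 CCK8 viability assay on a panel of human cancer cell lines, with an initial screen at fixed concentrations of 1 µM and 10 µM.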

[2] = test system: T47D; assay: Induction of apoptosis in human T47D cells assessed as necrotic cells level at 0.25 uM incubated for 48 hrs by annexin V-FITC and propidium iodide staining based flow cytometry (reference value: 2.79%); type: functional
[3] = test system: NCI-H1299; assay: Growth inhibition of human H1299 cells incubated for 72 hrs at 10 uM by CCK8 assay; type: functional; details: NCI-H1299, 72 h, read-out: GI; outline: as §1
[4] = test system: T47D; assay: Induction of apoptosis in human T47D cells assessed as late apoptotic cells level at 0.5 uM incubated for 48 hrs by annexin V-FITC and propidium iodide staining based flow cytometry (reference value: 0.48%); type: functional
[5] = test system: T47D; assay: Induction of apoptosis in human T47D cells assessed as viable cells level at 1 uM incubated for 48 hrs by annexin V-FITC and propidium iodide staining based flow cytometry (reference value: 96%); type: functional
[6] = test system: T47D; assay: Induction of apoptosis in human T47D cells assessed as early apoptotic cells level at 0.5 uM incubated for 48 hrs by annexin V-FITC and propidium iodide staining based flow cytometry (reference value: 0.75%); type: functional
[7] = test system: T47D; assay: Induction of apoptosis in human T47D cells assessed as late apoptotic cells level at 0.25 uM incubated for 48 hrs by annexin V-FITC and propidium iodide staining based flow cytometry (reference value: 0.48%); type: functional
[8] = target: Cyclin-dependent kinase 5/CDK5 activator 1 (Homo sapiens) (UniProt Q00535+Q15078); assay: Inhibition of human CDK5/p35 at 1 uM by enzymatic radiometric assay; type: protein-complex assay
Chain of Cyclin-dependent kinase 5/CDK5 activator 1 (Homo sapiens) (Q00535 whole entry): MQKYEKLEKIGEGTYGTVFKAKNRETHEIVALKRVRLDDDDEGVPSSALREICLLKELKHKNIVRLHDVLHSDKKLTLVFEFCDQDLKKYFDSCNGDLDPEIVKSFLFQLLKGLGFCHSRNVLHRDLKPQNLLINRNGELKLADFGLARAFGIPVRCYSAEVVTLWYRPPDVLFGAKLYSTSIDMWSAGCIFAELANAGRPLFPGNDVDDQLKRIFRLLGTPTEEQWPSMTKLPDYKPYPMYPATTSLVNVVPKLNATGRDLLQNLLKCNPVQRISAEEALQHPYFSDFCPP
Chain of Cyclin-dependent kinase 5/CDK5 activator 1 (Homo sapiens) (Q15078 99-307 partner limits assumed): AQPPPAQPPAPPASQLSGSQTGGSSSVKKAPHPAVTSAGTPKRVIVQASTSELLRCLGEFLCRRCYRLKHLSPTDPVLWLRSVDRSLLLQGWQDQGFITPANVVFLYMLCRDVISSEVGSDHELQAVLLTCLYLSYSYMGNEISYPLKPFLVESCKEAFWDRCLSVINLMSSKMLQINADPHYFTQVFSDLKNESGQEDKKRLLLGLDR

[9] = target: CDK7/Cyclin H/MNAT1 (Homo sapiens) (UniProt P51946+P50613+P51948); assay: Inhibition of human CDK7/CyclinH/MAT1 at 1 uM by enzymatic radiometric assay; type: protein-complex assay
[10] = test system: T47D; assay: Induction of apoptosis in human T47D cells assessed as late apoptotic cells level at 5 uM incubated for 48 hrs by annexin V-FITC and propidium iodide staining based flow cytometry (reference value: 0.48%); type: functional
[11] = test system: T47D; assay: Induction of apoptosis in human T47D cells assessed as late apoptotic cells level at 1 uM incubated for 48 hrs by annexin V-FITC and propidium iodide staining based flow cytometry (reference value: 0.48%); type: functional
[12] = test system: T47D; assay: Inhibition of cell migration of human T47D cells at 0.5 to 5 uM incubated for 16 hrs by transwell cell migration assay; type: functional, cell-based
Outline: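 T47D cells were assayed by transwell migration. After 16 h incubation, migrated cells were counted by microscope in five random fields per chamber.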

[13] = test system: T47D; assay: Induction of apoptosis in human T47D cells assessed as necrotic cells level at 5 uM incubated for 48 hrs by annexin V-FITC and propidium iodide staining based flow cytometry (reference value: 2.79%); type: functional
[14] = test system: SiHa; assay: Growth inhibition of human SiHa cells incubated for 72 hrs at 1 uM by CCK8 assay; type: functional; details: read-out: GI; outline: as §1
[15] = test system: T47D; assay: Induction of apoptosis in human T47D cells assessed as viable cells level at 0.5 uM incubated for 48 hrs by annexin V-FITC and propidium iodide staining based flow cytometry (reference value: 96%); type: functional
[16] = target: CDK6/cyclin D3 (Homo sapiens) (UniProt P30281+Q00534); assay: Inhibition of human CDK6/CyclinD3 at 1 uM by enzymatic radiometric assay; type: protein-complex assay
[17] = target: CDK3/Cyclin E (Homo sapiens) (UniProt P24864+Q00526); assay: Inhibition of human CDK3/CyclinE at 1 uM by enzymatic radiometric assay; type: protein-complex assay
Chain of CDK3/Cyclin E (Homo sapiens) (P24864 whole entry, looked up): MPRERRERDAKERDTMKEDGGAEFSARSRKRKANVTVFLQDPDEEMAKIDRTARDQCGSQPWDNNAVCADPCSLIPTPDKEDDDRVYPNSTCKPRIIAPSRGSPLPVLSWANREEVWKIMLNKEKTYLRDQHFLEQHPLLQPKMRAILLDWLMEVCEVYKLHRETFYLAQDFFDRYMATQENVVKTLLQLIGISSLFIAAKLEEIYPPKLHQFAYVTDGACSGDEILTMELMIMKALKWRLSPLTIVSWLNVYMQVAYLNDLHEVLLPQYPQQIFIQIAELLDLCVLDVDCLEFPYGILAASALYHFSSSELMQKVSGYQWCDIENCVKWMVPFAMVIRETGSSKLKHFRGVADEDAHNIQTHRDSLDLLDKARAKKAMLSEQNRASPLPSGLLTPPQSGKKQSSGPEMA
Chain of CDK3/Cyclin E (Homo sapiens) (Q00526 whole entry, looked up): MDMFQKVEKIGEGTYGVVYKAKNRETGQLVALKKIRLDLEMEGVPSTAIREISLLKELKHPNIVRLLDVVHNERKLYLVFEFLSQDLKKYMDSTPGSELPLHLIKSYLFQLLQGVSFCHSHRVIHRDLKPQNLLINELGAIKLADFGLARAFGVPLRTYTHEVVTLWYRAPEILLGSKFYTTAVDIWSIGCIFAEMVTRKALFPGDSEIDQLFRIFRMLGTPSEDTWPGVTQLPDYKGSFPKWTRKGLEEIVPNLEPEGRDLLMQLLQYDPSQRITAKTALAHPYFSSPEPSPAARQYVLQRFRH
Outline: (§2)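 Kinase panel run through the Eurofins KinaseProfiler, with compound at a fixed 1 µM. Values are means of two independent experiments.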

[18] = test system: SiHa; assay: Growth inhibition of human SiHa cells incubated for 72 hrs at 10 uM by CCK8 assay; type: functional; details: read-out: GI; outline: as §1
[19] = test system: T47D; assay: Induction of cell cycle arrest in human T47D cells assessed as reduction in S phase accumulation at 0.1 to 1 uM incubated for 24 hrs by flow cytometry; type: functional, cell-based
Outline: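 Cells were treated for 24 h with compound at 0.1, 0.5 and 1 µM, with LEE011 or vehicle (DMSO) alongside. Cell-cycle phase distribution was then determined by flow cytometry.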

[20] = test system: OVCAR-5; assay: Growth inhibition of human OVCAR5 cells incubated for 72 hrs at 1 uM by CCK8 assay; type: functional; details: OVCAR-5, 72 h, read-out: GI; outline: as §1
[21] = test system: A549; assay: Growth inhibition of human A549 cells incubated for 72 hrs at 1 uM by CCK8 assay; type: functional; details: A549, 72 h, read-out: GI; outline: as §1
[22] = test system: NCI-H1299; assay: Growth inhibition of human H1299 cells incubated for 72 hrs by CCK8 assay; type: functional, cell-based; details: NCI-H1299, 72 h
[23] = target: CDK18/Cyclin Y (Homo sapiens) (UniProt Q07002+Q8ND76); assay: Inhibition of human CDK18/CyclinY at 1 uM by enzymatic radiometric assay; type: protein-complex assay; outline: as §2

inhibition [8]: 81%
inhibition [9]: 7%
inhibition [16]: 71%
inhibition [17]: 65%
IC50 [22]: 221 nM
inhibition [23]: 6%
Compound: CN(C)C(=O)c1cc2cnc(Nc3ccc(NC(=O)C4(C(=O)Nc5ccc(F)cc5)CC4)cc3)nc2n1C1CCCC1
inhibition of growth at 1 µM [1]: 49.8%
Activity [2]: 2.01%
inhibition of growth at 10 µM [3]: 90.8%
Activity [4]: 3.58%
Activity [5]: 90.5%
Activity [6]: 0.65%
Activity [7]: 3.28%
Activity [10]: 5.29%
Activity [11]: 4.98%
inhibition [12]: Active
Activity [13]: 2.23%
inhibition of growth at 1 µM [14]: 36.5%
Activity [15]: 93.1%
inhibition of growth at 10 µM [18]: 98%
Activity [19]: Active
inhibition of growth at 1 µM [20]: 65.4%
inhibition of growth at 1 µM [21]: 86.6%
